ChEMBL document CHEMBL3286116, “Synthesis, biological evaluation and structure-activity correlation study of a series of imidazol-based compounds as Candida albicans inhibitors” (Eur J Med Chem, 2014)
Converted amounts (≈) assume the structure as drawn.

Legend:
Candida albicans [1] = test: Antifungal activity against Candida albicans ATCC 3153 after 48 hrs by CLSI broth microdilution method; assay type: functional; conditions: ATCC 3153, 48 h
Method in brief: (§1)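 Yeast CLSI broth microdilution (M27-A3). Compounds dissolved in DMSO at 100× the top test concentration, then diluted as serial two-fold dilutions in RPMI 1640 to final 0.125–64. Inoculum was 1.0–1.5 × 10^3 cells mL−1, incubated at 35 °C and read for growth at 48 h. MIC is the lowest concentration giving ≥50% growth inhibition versus growth control. Reported as the median of five replicates and as the geometric mean.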

[2] = Cytotoxicity against human A549 cells after 48 hrs by MTT assay; assay type: cell-based
Method in brief: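 A549 cells (ATCC CCL-185) seeded at 2 × 10^4/well in phenol-red-free RPMI 1640 with 10% FBS, L-glutamine, penicillin and streptomycin, at 37 °C and 5% CO2. Exposed 48 h to DMSO-dissolved compounds (final 16–256; at least five concentrations, triplicate). MTT added for 3–4 h, crystals solubilized, OD read at 570 nm. CC50 taken versus the DMSO control. Mean ± SD of two independent experiments.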

Cryptococcus neoformans [3] = test: Antifungal activity against Cryptococcus neoformans PMC 2103 after 72 hrs by CLSI broth microdilution method; assay type: functional; conditions: PMC 2103, 72 h
Method in brief: (§2)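 Cryptococcus neoformans tested by CLSI broth microdilution in RPMI 1640, with serial two-fold dilutions from DMSO stocks at 100× the top concentration, final 0.125–64. Inoculum was 1.0–1.5 × 10^3 cells mL−1 at 35 °C, with growth read at 72 h. MIC is the lowest concentration with ≥50% growth inhibition versus control. Median of five replicates, plus geometric mean.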

Candida albicans [4] = test: Antifungal activity against Candida albicans ATCC 10261 after 48 hrs by CLSI broth microdilution method; assay type: functional; conditions: ATCC 10261, 48 h; method in brief: as §1
Candida albicans [5] = test: Antifungal activity against Candida albicans ATCC 20891 after 48 hrs by CLSI broth microdilution method; assay type: functional; conditions: ATCC 20891, 48 h; method in brief: as §1
Cryptococcus neoformans [6] = test: Antifungal activity against Cryptococcus neoformans PMC 2102 after 72 hrs by CLSI broth microdilution method; assay type: functional; conditions: PMC 2102, 72 h; method in brief: as §2
Cryptococcus neoformans [7] = test: Antifungal activity against Cryptococcus neoformans PMC 2136 after 72 hrs by CLSI broth microdilution method; assay type: functional; conditions: PMC 2136, 72 h; method in brief: as §2
Candida tropicalis [8] = test: Antifungal activity against Candida tropicalis PMC 0910 after 48 hrs by CLSI broth microdilution method; assay type: functional; conditions: PMC 0910, 48 h; method in brief: as §1
Candida albicans [9] = test: Antifungal activity against Candida albicans ATCC 76615 after 48 hrs by CLSI broth microdilution method; assay type: functional; conditions: ATCC 76615, 48 h; method in brief: as §1
Nakaseomyces glabratus [10] = test: Antifungal activity against Candida glabrata PMC 0807 after 48 hrs by CLSI broth microdilution method; assay type: functional; conditions: PMC 0807, 48 h; method in brief: as §1
[11] = system: Trichophyton mentagrophytes; test: Antifungal activity against Trichophyton mentagrophytes PMC 6531 after 72 hrs by CLSI broth microdilution method; assay type: functional; conditions: PMC 6531, 72 h
Method in brief: (§3)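 Dermatophytes tested by CLSI broth microdilution for filamentous fungi (M38-A2). Serial two-fold dilutions of DMSO-dissolved compound in RPMI 1640, final 0.125–64. Inoculum was 0.4–5 × 10^4 CFU mL−1, incubated at 35 °C and read at 72 h. MIC80 is the lowest concentration giving ≥80% growth inhibition versus growth control. Median of five replicates, plus geometric mean.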

Candida albicans [12] = test: Antifungal activity against Candida albicans PMC 1011 after 48 hrs by CLSI broth microdilution method; assay type: functional; conditions: PMC 1011, 48 h; method in brief: as §1
Candida albicans [13] = test: Antifungal activity against Candida albicans ATCC 24433 after 48 hrs by CLSI broth microdilution method; assay type: functional; conditions: ATCC 24433, 48 h; method in brief: as §1
Candida albicans [14] = test: Antifungal activity against Candida albicans PMC 1041R after 48 hrs by CLSI broth microdilution method; assay type: functional; method in brief: as §1
Cryptococcus neoformans [15] = test: Antifungal activity against Cryptococcus neoformans PMC 2107 after 72 hrs by CLSI broth microdilution method; assay type: functional; conditions: PMC 2107, 72 h; method in brief: as §2
Nannizzia gypsea [16] = test: Antifungal activity against Microsporum gypseum PMC 7303 after 72 hrs by CLSI broth microdilution method; assay type: functional; conditions: PMC 7303, 72 h; method in brief: as §3
Candida tropicalis [17] = test: Antifungal activity against Candida tropicalis DSM 11953 after 48 hrs by CLSI broth microdilution method; assay type: functional; conditions: DSM 11953, 48 h; method in brief: as §1
Cryptococcus neoformans [18] = test: Antifungal activity against Cryptococcus neoformans DSM 11959 after 72 hrs by CLSI broth microdilution method; assay type: functional; conditions: DSM 11959, 72 h; method in brief: as §2
Candida albicans [19] = test: Antifungal activity against Candida albicans PMC 1040R after 48 hrs by CLSI broth microdilution method; assay type: functional; method in brief: as §1
Nakaseomyces glabratus [20] = test: Antifungal activity against Candida glabrata PMC 0853R after 48 hrs by CLSI broth microdilution method; assay type: functional; method in brief: as §1
[21] = system: Trichophyton mentagrophytes; test: Antifungal activity against Trichophyton mentagrophytes DSM 4870 after 72 hrs by CLSI broth microdilution method; assay type: functional; conditions: DSM 4870, 72 h; method in brief: as §3
Candida albicans [22] = test: Antifungal activity against Candida albicans ATCC 90028 after 48 hrs by CLSI broth microdilution method; assay type: functional; conditions: ATCC 90028, 48 h; method in brief: as §1
Candida parapsilosis [23] = test: Antifungal activity against Candida parapsilosis ATCC 22019 after 48 hrs by CLSI broth microdilution method; assay type: functional; conditions: Lodderomyces parapsilosis, ATCC 22019, 48 h; method in brief: as §1
[24] = system: Trichophyton mentagrophytes; test: Antifungal activity against Trichophyton mentagrophytes PMC 6515 after 72 hrs by CLSI broth microdilution method; assay type: functional; conditions: PMC 6515, 72 h; method in brief: as §3
Nannizzia gypsea [25] = test: Antifungal activity against Microsporum gypseum DSM 3824 after 72 hrs by CLSI broth microdilution method; assay type: functional; conditions: DSM 3824, 72 h; method in brief: as §3
Nakaseomyces glabratus [26] = test: Antifungal activity against Candida glabrata PMC 0851R after 48 hrs by CLSI broth microdilution method; assay type: functional; method in brief: as §1
Nakaseomyces glabratus [27] = test: Antifungal activity against Candida glabrata PMC 0850R after 48 hrs by CLSI broth microdilution method; assay type: functional; method in brief: as §1
[28] = system: Trichophyton mentagrophytes; test: Antifungal activity against Trichophyton mentagrophytes PMC 6503 after 72 hrs by CLSI broth microdilution method; assay type: functional; conditions: PMC 6503, 72 h; method in brief: as §3
Candida parapsilosis [29] = test: Antifungal activity against Candida parapsilosis DSM 11224 after 48 hrs by CLSI broth microdilution method; assay type: functional; conditions: Lodderomyces parapsilosis, DSM 11224, 48 h; method in brief: as §1
Candida albicans [30] = test: Antifungal activity against Candida albicans ATCC 10231 after 48 hrs by CLSI broth microdilution method; assay type: functional; conditions: ATCC 10231, 48 h; method in brief: as §1
Nannizzia gypsea [31] = test: Antifungal activity against Microsporum gypseum PMC 7331 after 72 hrs by CLSI broth microdilution method; assay type: functional; conditions: PMC 7331, 72 h; method in brief: as §3
[32] = system: Trichophyton mentagrophytes; test: Antifungal activity against Trichophyton mentagrophytes PMC 6552 after 72 hrs by CLSI broth microdilution method; assay type: functional; conditions: PMC 6552, 72 h; method in brief: as §3
Cryptococcus neoformans [33] = test: Antifungal activity against Cryptococcus neoformans PMC 2111 after 72 hrs by CLSI broth microdilution method; assay type: functional; conditions: PMC 2111, 72 h; method in brief: as §2
Nakaseomyces glabratus [34] = test: Antifungal activity against Candida glabrata PMC 0852R after 48 hrs by CLSI broth microdilution method; assay type: functional; method in brief: as §1
[35] = system: Trichophyton mentagrophytes; test: Antifungal activity against Trichophyton mentagrophytes PMC 6509 after 72 hrs by CLSI broth microdilution method; assay type: functional; conditions: PMC 6509, 72 h; method in brief: as §3
Cryptococcus neoformans [36] = test: Antifungal activity against Cryptococcus neoformans PMC 2115 after 72 hrs by CLSI broth microdilution method; assay type: functional; conditions: PMC 2115, 72 h; method in brief: as §2
Pichia kudriavzevii [37] = test: Antifungal activity against Candida krusei PMC 0613 after 48 hrs by CLSI broth microdilution method; assay type: functional; conditions: PMC 0613, 48 h; method in brief: as §1
Pichia kudriavzevii [38] = test: Antifungal activity against Candida krusei DSM 6128 after 48 hrs by CLSI broth microdilution method; assay type: functional; conditions: DSM 6128, 48 h; method in brief: as §1
Cryptococcus neoformans [39] = test: Antifungal activity against Cryptococcus neoformans PMC 2123 after 72 hrs by CLSI broth microdilution method; assay type: functional; conditions: PMC 2123, 72 h; method in brief: as §2
Nakaseomyces glabratus [40] = test: Antifungal activity against Candida glabrata PMC 0805 after 48 hrs by CLSI broth microdilution method; assay type: functional; conditions: PMC 0805, 48 h; method in brief: as §1
Candida albicans [41] = test: Antifungal activity against Candida albicans PMC 1042R after 48 hrs by CLSI broth microdilution method; assay type: functional; method in brief: as §1

O=C(OC(Cn1ccnc1)c1ccc(Cl)cc1)N1CCN(c2ccc(Cl)cc2)CC1 (stereo unspecified)
MIC50 (Candida albicans [1]): 0.5 µg/mL (≈ 1.12 µM)
CC50 at 48 h [2]: 82.2 µg/mL (≈ 185 µM)
MIC50 (Cryptococcus neoformans [3]): 4 µg/mL (≈ 8.98 µM)
MIC50 (Candida albicans [4]): 0.5 µg/mL (≈ 1.12 µM)
MIC50 (Candida albicans [5]): 0.5 µg/mL (≈ 1.12 µM)
MIC50 (Cryptococcus neoformans [6]): 4 µg/mL (≈ 8.98 µM)
MIC50 (Cryptococcus neoformans [7]): 4 µg/mL (≈ 8.98 µM)
MIC50 (Candida tropicalis [8]): 4 µg/mL (≈ 8.98 µM)
MIC50 (Candida albicans [9]): 2 µg/mL (≈ 4.49 µM)
MIC50 (Nakaseomyces glabratus [10]): 8 µg/mL (≈ 18 µM)
MIC80 [11]: 8 µg/mL (≈ 18 µM)
MIC50 (Candida albicans [12]): 0.25 µg/mL (≈ 0.561 µM)
MIC50 (Candida albicans [13]): 1 µg/mL (≈ 2.25 µM)
MIC50 (Candida albicans [14]): 8 µg/mL (≈ 18 µM)
MIC50 (Cryptococcus neoformans [15]): 4 µg/mL (≈ 8.98 µM)
MIC80 (Nannizzia gypsea [16]): 2 µg/mL (≈ 4.49 µM)
MIC50 (Candida tropicalis [17]): 4 µg/mL (≈ 8.98 µM)
MIC50 (Cryptococcus neoformans [18]): 2 µg/mL (≈ 4.49 µM)
MIC50 (Candida albicans [19]): 32 µg/mL (≈ 71.9 µM)
MIC50 (Nakaseomyces glabratus [20]): 4 µg/mL (≈ 8.98 µM)
MIC80 [21]: 8 µg/mL (≈ 18 µM)
MIC50 (Candida albicans [22]): 0.5 µg/mL (≈ 1.12 µM)
MIC50 (Candida parapsilosis [23]): 1 µg/mL (≈ 2.25 µM)
MIC80 [24]: 4 µg/mL (≈ 8.98 µM)
MIC80 (Nannizzia gypsea [25]): 8 µg/mL (≈ 18 µM)
MIC50 (Nakaseomyces glabratus [26]): 8 µg/mL (≈ 18 µM)
MIC50 (Nakaseomyces glabratus [27]): 8 µg/mL (≈ 18 µM)
MIC80 [28]: 2 µg/mL (≈ 4.49 µM)
MIC50 (Candida parapsilosis [29]): 1 µg/mL (≈ 2.25 µM)
MIC50 (Candida albicans [30]): 0.5 µg/mL (≈ 1.12 µM)
MIC80 (Nannizzia gypsea [31]): 2 µg/mL (≈ 4.49 µM)
MIC80 [32]: 1 µg/mL (≈ 2.25 µM)
MIC50 (Cryptococcus neoformans [33]): 2 µg/mL (≈ 4.49 µM)
MIC50 (Nakaseomyces glabratus [34]): 4 µg/mL (≈ 8.98 µM)
MIC80 [35]: 8 µg/mL (≈ 18 µM)
MIC50 (Cryptococcus neoformans [36]): 4 µg/mL (≈ 8.98 µM)
MIC50 (Pichia kudriavzevii [37]): 1 µg/mL (≈ 2.25 µM)
MIC50 (Pichia kudriavzevii [38]): 4 µg/mL (≈ 8.98 µM)
MIC50 (Cryptococcus neoformans [39]): 4 µg/mL (≈ 8.98 µM)
MIC50 (Nakaseomyces glabratus [40]): 1 µg/mL (≈ 2.25 µM)
MIC50 (Candida albicans [41]): 4 µg/mL (≈ 8.98 µM)
